Data as given in article PMC3147223 (Journal of biomedical materials research. Part A, 2009).
Where no end group is shown, it is not given here.

What was measured:
Human pulmonary ECs = experiment: Competitive platelet-EC static adhesion assay: EC adhesion; format: cell-based; conditions: washed suspension of 190 EC/μl and 50,000 platelet/μl, 30 min, 37°C, n=3, FN=1
In short: (§1)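 Passage-7 ECs were detached (Cellstripper, 30 min) and mixed in 1% BSA with washed platelets (citrated donor blood; PRP pelleted, EDTA-PBS wash), plus 2 mM CaCl2 and 1 mM MgCl2 final. Surfaces (FSP adsorbed 24 h on fluorosilane monolayers, or FN-coated glass) were pre-blocked with 2% BSA for 30 min. Samples were PFA-fixed and stained with FITC anti-CD41a, phalloidin and DAPI. 14–33 epifluorescent fields/surface were analysed; two-sample t-test.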

platelets = experiment: Competitive platelet-EC static adhesion assay: platelet adhesion; format: cell-based, human; conditions: washed suspension of 190 EC/μl and 50,000 platelet/μl, 30 min, 37°C, n=3, FN=1
In short: as §1

Substance | EC adhesion (EC population) normalized to FN (Human pulmonary ECs) | Platelet surface coverage normalized to FN, platelet-EC suspension (platelets)
GSSS-*CRRETAWAC* (disulfide) [cRRE FSP] | 0.93 | –
GSSSRGD [RGD FSP] | 0.99 | 1.99
cyclic(RGDfE)-SSSK (head to tail) [cRGD FSP] | 1.05 | 2.66
